# Assay results as given in ChEMBL document CHEMBL1154689, “Coordination chemistry based approach to lipophilic inhibitors of 1-deoxy-D-xylulose-5-phosphate reductoisomerase” (J Med Chem, 2009).
# System: not listed separately
# Assay: Inhibition of Escherichia coli M15 DXR
# Details: not given
row,SMILES,IC50
1,Oc1ccc(Cc2ccccc2)cc1O,22.4 µM
2,O=c1ccc(-c2ccccc2)cn1O [1-HYDROXY-5-PHENYLPYRIDIN-2(1H)-ONE],1.4 µM
3,O=CN(O)CCCP(=O)(O)O [FOSMIDOMYCIN],0.08 µM
4,Oc1ccc(-c2ccccc2)cn1,75 µM

# System: Escherichia coli
# Assay: Antibacterial activity against Escherichia coli B/r after 24 hrs by NCCLS method
# Type: functional
# Details: not given
# How it was run: (§1)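 MIC taken as the lowest agent concentration preventing visible bacterial growth after 24 h incubation at 37 °C.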
row,SMILES,MIC
1,Oc1ccc(Cc2ccccc2)cc1O,1000 µM
2,O=c1ccc(-c2ccccc2)cn1O [1-HYDROXY-5-PHENYLPYRIDIN-2(1H)-ONE],100 µM
3,NC[C@H]1O[C@H](O[C@H]2[C@H](O)[C@@H](O[C@H]3O[C@H](CO)[C@@H](O)[C@H](N)[C@H]3O)[C@H](N)C[C@@H]2N)[C@H](O)[C@@H](O)[C@@H]1O [KANAMYCIN],10 µM
4,O=CN(O)CCCP(=O)(O)O [FOSMIDOMYCIN],10 µM
5,O=P(O)(O)CCc1ccc(O)c(O)c1,> 1000 µM
6,CC1(C)S[C@@H]2[C@H](NC(=O)[C@H](N)c3ccccc3)C(=O)N2[C@H]1C(=O)O [AMPICILLIN],5 µM
7,Oc1ccc(-c2ccccc2)cc1O,500 µM

# System: Escherichia coli
# Assay: Inhibition of Escherichia coli M15 DXR at 100 uM
# Details: not given
row,SMILES,inhibition
1,O=C(O)CCc1ccc(O)c(O)c1,26.2%
2,[O-][n+]1cccc(-c2ccccc2)c1,0%
3,O=c1cc(Cc2ccccc2)[nH]cc1O,0%
4,Nc1cc(-c2ccccc2)ccc1O,0%
5,O=c1ccn(O)c(=O)n1Cc1ccccc1,0%
6,O=c1n(O)ccn1Cc1ccccc1,19%
7,O=C(Cc1ccccc1)NO,26%
8,O=c1cc(Cc2ccccc2)occ1O,0%
9,Oc1cnc(Cc2ccccc2)nc1O,30%
10,O=C(O)c1cc(-c2ccccc2)ccc1O,0%

# System: Micrococcus luteus
# Assay: Antibacterial activity against Micrococcus luteus WT after 24 hrs by NCCLS method
# Type: functional
# Details: not given
# How it was run: as §1
row,SMILES,MIC
1,Oc1ccc(Cc2ccccc2)cc1O,200 µM
2,O=c1ccc(-c2ccccc2)cn1O [1-HYDROXY-5-PHENYLPYRIDIN-2(1H)-ONE],100 µM
3,NC[C@H]1O[C@H](O[C@H]2[C@H](O)[C@@H](O[C@H]3O[C@H](CO)[C@@H](O)[C@H](N)[C@H]3O)[C@H](N)C[C@@H]2N)[C@H](O)[C@@H](O)[C@@H]1O [KANAMYCIN],20 µM
4,O=CN(O)CCCP(=O)(O)O [FOSMIDOMYCIN],> 1000 µM
5,O=P(O)(O)CCc1ccc(O)c(O)c1,> 1000 µM
6,CC1(C)S[C@@H]2[C@H](NC(=O)[C@H](N)c3ccccc3)C(=O)N2[C@H]1C(=O)O [AMPICILLIN],1 µM
7,Oc1ccc(-c2ccccc2)cc1O,200 µM

# System: not listed separately
# Assay: Cytotoxicity against human BEAS2B cells after 24 hrs by MTS assay
# Type: cell-based
# Details: BEAS-2B
row,SMILES,IC50
1,O=c1ccc(-c2ccccc2)cn1O [1-HYDROXY-5-PHENYLPYRIDIN-2(1H)-ONE],> 300 µM

# System: Bacillus anthracis
# Assay: Antibacterial activity against Bacillus anthracis Sterne after 24 hrs by NCCLS method
# Type: functional
# Details: not given
row,SMILES,MIC
1,Oc1ccc(Cc2ccccc2)cc1O,200 µM
2,O=c1ccc(-c2ccccc2)cn1O [1-HYDROXY-5-PHENYLPYRIDIN-2(1H)-ONE],20 µM
3,NC[C@H]1O[C@H](O[C@H]2[C@H](O)[C@@H](O[C@H]3O[C@H](CO)[C@@H](O)[C@H](N)[C@H]3O)[C@H](N)C[C@@H]2N)[C@H](O)[C@@H](O)[C@@H]1O [KANAMYCIN],5 µM
4,O=CN(O)CCCP(=O)(O)O [FOSMIDOMYCIN],100 µM
5,O=P(O)(O)CCc1ccc(O)c(O)c1,1000 µM
6,CC1(C)S[C@@H]2[C@H](NC(=O)[C@H](N)c3ccccc3)C(=O)N2[C@H]1C(=O)O [AMPICILLIN],0.1 µM
7,Oc1ccc(-c2ccccc2)cc1O,200 µM

# System: not listed separately
# Assay: Cytotoxicity against human WI38 cells after 24 hrs by MTS assay
# Type: cell-based
# Details: WI-38, 24 h
row,SMILES,IC50
1,O=c1ccc(-c2ccccc2)cn1O [1-HYDROXY-5-PHENYLPYRIDIN-2(1H)-ONE],> 300 µM

# System: Pseudomonas aeruginosa
# Assay: Antibacterial activity against Pseudomonas aeruginosa H45006 after 24 hrs by NCCLS method
# Type: functional
# Details: H45006, 24 h
# How it was run: as §1
row,SMILES,MIC
1,Oc1ccc(Cc2ccccc2)cc1O,200 µM
2,O=c1ccc(-c2ccccc2)cn1O [1-HYDROXY-5-PHENYLPYRIDIN-2(1H)-ONE],50 µM
3,NC[C@H]1O[C@H](O[C@H]2[C@H](O)[C@@H](O[C@H]3O[C@H](CO)[C@@H](O)[C@H](N)[C@H]3O)[C@H](N)C[C@@H]2N)[C@H](O)[C@@H](O)[C@@H]1O [KANAMYCIN],200 µM
4,O=CN(O)CCCP(=O)(O)O [FOSMIDOMYCIN],20 µM
5,O=P(O)(O)CCc1ccc(O)c(O)c1,1000 µM
6,CC1(C)S[C@@H]2[C@H](NC(=O)[C@H](N)c3ccccc3)C(=O)N2[C@H]1C(=O)O [AMPICILLIN],500 µM
7,Oc1ccc(-c2ccccc2)cc1O,200 µM
